In paper PMC6239893 (Nature chemical biology, 2018):

Legend:
[1] = test system: COX1 aI5γ group II intron; experiment: Analysis of splicing in S. cerevisiae by qRT-PCR; type: cell-based; details: S. cerevisiae in YPGE, 4 h; 19 64 μg/mL, 18 32 μg/mL, 12 32 μg/mL, 3 64 μg/mL
[2] = test system: S. cerevisiae wild-type (NP40–36a) and intronless (XPM46) strains; experiment: S. cerevisiae growth assays, wild-type vs mtDNA intronless strain; type: cell-based; details: YPGE medium, 64 or 128 μg/mL
Procedure, shortened: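 Wild-type NP40–36a and mtDNA intronless XPM46 strains were grown overnight with shaking to mid-log phase in YPGE at 30 °C. Equal cell numbers were serially diluted 1:5 and plated on YPD or YPGE. Plates held DMSO or test compound at 64 or 128 µg/mL final. Plates grew at 30 °C for 1 day (YPD), 2 days (YPGE with DMSO) or 18 days (YPGE with compound). Done twice.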

[3] = test system: ai5γ intron with short exons (SE RNA); experiment: Radioanalytic self-splicing assay; type: biochemical, S. cerevisiae; details: relative to lead compound; IC50 and Ki assays
Procedure, shortened: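 Internally ³²P-labelled ai5γ precursor with short exons (2 nM) self-spliced at 30 °C with a range of test compound concentrations. Buffer was 50 mM MOPS pH 7.5, 8 mM MgCl₂, 100 mM KCl. First-order splicing rates were fitted to k_obs = k_max/(1+[I]/K_i) to give K_i. Each determination was repeated 2–4 times; mean ± s.e.m.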

[4] = test system: ai5γ group II intron (D135 ribozyme); experiment: Fluorescent D135 ribozyme cleavage assay; type: biochemical, S. cerevisiae; details: compared with the parental molecule 7

In vitro inhibitory activity in SAR (in words) [3]	Compound	Splicing of COX1 aI5γ group II intron in vivo (unspliced precursor, qRT-PCR) [1]	further results
	CC(=O)c1ccc(-c2ccc3oc(C(=O)c4cc(O)c(O)c(O)c4)cc3c2)cc1 [Compound 18]	inhibit splicing	Growth of intronless strain versus wild-type strain in presence of compound [2]: much more resistant
	O=C1/C(=C/c2cc(O)cc(O)c2)Oc2cc(O)cc(O)c21 [Compound 3]	inactive	
	Cc1ccncc1-c1ccc2oc(C(=O)c3cc(O)c(O)c(O)c3)cc2c1 [Compound 12]	inhibit splicing	
inactivated	O=C1/C(=C/c2ccc(O)c(O)c2)Oc2cc(O)cc(O)c21 [Compound 2]		
substantial loss of activity	COc1ccc(CNC(=O)c2cc(O)c(O)c(O)c2)cc1OC [Compound 10]		
	O=C(c1cc(O)c(O)c(O)c1)c1cc2ccccc2o1 [Compound 9]		Increase in in vitro potency [4]: 2 fold
substantial loss of activity	CCCCNS(=O)(=O)c1ccc(-c2ccc(-c3nc(-c4cc(O)c(O)c(O)c4)cs3)cc2)cc1 [Compound 11]		
